The values below come from ChEMBL document CHEMBL3758120, “Synthesis and Mechanism Studies of 1,3-Benzoazolyl Substituted Pyrrolo[2,3-b]pyrazine Derivatives as Nonintercalative Topoisomerase II Catalytic Inhibitors” (J Med Chem, 2016).

Assay [1] has as its target T1, DNA topoisomerase 1 (Homo sapiens) (UniProt P11387).
T1 sequence (whole entry): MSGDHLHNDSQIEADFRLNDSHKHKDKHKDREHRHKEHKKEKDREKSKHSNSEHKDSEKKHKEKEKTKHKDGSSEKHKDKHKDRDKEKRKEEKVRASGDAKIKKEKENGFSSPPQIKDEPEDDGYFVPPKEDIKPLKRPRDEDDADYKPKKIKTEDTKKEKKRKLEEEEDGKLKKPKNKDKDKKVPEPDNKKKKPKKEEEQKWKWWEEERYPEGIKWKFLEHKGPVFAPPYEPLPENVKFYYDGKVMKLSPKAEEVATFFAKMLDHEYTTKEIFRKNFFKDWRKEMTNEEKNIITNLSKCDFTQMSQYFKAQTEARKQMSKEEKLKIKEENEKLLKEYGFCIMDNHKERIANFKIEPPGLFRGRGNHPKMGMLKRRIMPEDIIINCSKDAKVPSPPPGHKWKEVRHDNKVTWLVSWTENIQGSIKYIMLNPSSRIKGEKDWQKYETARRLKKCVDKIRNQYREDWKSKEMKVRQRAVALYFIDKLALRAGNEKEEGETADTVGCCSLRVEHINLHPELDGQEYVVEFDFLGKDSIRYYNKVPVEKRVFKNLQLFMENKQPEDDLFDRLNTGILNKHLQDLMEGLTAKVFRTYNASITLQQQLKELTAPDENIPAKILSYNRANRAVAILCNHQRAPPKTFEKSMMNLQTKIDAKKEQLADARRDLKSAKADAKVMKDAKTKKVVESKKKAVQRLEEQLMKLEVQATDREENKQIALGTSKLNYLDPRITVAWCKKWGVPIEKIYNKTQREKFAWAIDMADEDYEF
Nature of the assay: Inhibition of recombinant human topoisomerase 1-mediated relaxation of supercoiled pBR322 DNA at 50 uM incubated for 30 mins by agarose gel electrophoresis. The method in brief: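 Supercoiled pBR322 relaxed by Topo I with compound, incubated 30 min at 37 °C, stopped with 1% SDS dye, run on 1% agarose 1 h at 90 V in TAE, stained and imaged under UV; camptothecin as reference.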

The test system of assay [2] is HeLa. The assay is described as follows: Antiproliferative activity against human HeLa cells after 48 hrs by MTT assay. It counts as functional, cell-based. The method in brief: (§1)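 Cells seeded at 5000 per well and left overnight, then exposed to increasing concentrations (0-50 μM) for 48 h. […] HL-60/MX2 is a mitoxantrone-selected HL-60 derivative with reduced Topo IIα/β.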
For orientation: Tetrazolium dyes change colour on reduction, which living cells bring about.

A short description of assay [3]: Antiproliferative activity against human MDA-MB-201 cells after 48 hrs by MTT assay. It is filed as functional, cell-based. The method in brief:
as §1

In assay [4] the test system is A549. Nature of the assay: Antiproliferative activity against human A549 cells after 48 hrs by MTT assay. It is filed as functional, cell-based. Conditions: A549, 48 h. The method in brief:
as §1

Assay [5] concerns K562. The assay is described as follows: Antiproliferative activity against human K562 cells after 48 hrs by MTT assay. It counts as functional, cell-based. The following applies: K562, 48 h. The method in brief: as §1
Assay [6] has as its system Raji. Nature of the assay: Antiproliferative activity against human Raji cells after 48 hrs by MTT assay. It is filed as functional, cell-based. The method in brief:
as §1

Assay [7] can be described thus: Antiproliferative activity against human HL60 cells after 48 hrs by MTT assay. Conditions: HL-60, 48 h. It is filed as functional, cell-based. The method in brief: as §1
Assay [8] in a line: Antiproliferative activity against human HL60/MX2 cells after 48 hrs by MTT assay. It is filed as functional, cell-based. Conditions: HL60/MX2, 48 h. The method in brief: as §1
The subject of assay [9] is HL-60. Nature of the assay: Resistance index, ratio of IC50 for human HL60/MX2 cells to IC50 for HL60 cells. It counts as functional. The method in brief:
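Resistance index calculated as MTT-derived IC50 (48 h exposure, 0-50 μM, A570 readout) in HL-60/MX2 divided by IC50 in parental HL-60.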

In assay [10] the test system is HEK293. Nature of the assay: Cytotoxicity against HEK293 cells after 48 hrs by MTT assay. It counts as cell-based. Conditions: Homo sapiens, HEK293, 48 h.
The target of assay [11] is T2, DNA topoisomerase 2-alpha (Homo sapiens, UniProt P11388). The assay is described as follows: Inhibition of purified human topoisomerase 2-mediated relaxation of supercoiled pBR322 DNA at 20 uM incubated for 30 mins by agarose gel electrophoresis. The method in brief: (§2)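 Reactions contained 0.2 μg supercoiled pBR322 in 50 mM Tris-HCl pH 8.0, 150 mM NaCl, 10 mM MgCl2, 0.5 mM DTT, 30 μg/ml BSA, normally 2 mM ATP (1, 2 or 4 mM in ATP-competition runs). Started with 1 U human Topo II, 30 min at 37 °C, stopped with sarcosyl buffer, run on 1% agarose 1.5 h at 75 V, gel-stained and imaged under UV.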
T2 sequence (P11388 whole entry): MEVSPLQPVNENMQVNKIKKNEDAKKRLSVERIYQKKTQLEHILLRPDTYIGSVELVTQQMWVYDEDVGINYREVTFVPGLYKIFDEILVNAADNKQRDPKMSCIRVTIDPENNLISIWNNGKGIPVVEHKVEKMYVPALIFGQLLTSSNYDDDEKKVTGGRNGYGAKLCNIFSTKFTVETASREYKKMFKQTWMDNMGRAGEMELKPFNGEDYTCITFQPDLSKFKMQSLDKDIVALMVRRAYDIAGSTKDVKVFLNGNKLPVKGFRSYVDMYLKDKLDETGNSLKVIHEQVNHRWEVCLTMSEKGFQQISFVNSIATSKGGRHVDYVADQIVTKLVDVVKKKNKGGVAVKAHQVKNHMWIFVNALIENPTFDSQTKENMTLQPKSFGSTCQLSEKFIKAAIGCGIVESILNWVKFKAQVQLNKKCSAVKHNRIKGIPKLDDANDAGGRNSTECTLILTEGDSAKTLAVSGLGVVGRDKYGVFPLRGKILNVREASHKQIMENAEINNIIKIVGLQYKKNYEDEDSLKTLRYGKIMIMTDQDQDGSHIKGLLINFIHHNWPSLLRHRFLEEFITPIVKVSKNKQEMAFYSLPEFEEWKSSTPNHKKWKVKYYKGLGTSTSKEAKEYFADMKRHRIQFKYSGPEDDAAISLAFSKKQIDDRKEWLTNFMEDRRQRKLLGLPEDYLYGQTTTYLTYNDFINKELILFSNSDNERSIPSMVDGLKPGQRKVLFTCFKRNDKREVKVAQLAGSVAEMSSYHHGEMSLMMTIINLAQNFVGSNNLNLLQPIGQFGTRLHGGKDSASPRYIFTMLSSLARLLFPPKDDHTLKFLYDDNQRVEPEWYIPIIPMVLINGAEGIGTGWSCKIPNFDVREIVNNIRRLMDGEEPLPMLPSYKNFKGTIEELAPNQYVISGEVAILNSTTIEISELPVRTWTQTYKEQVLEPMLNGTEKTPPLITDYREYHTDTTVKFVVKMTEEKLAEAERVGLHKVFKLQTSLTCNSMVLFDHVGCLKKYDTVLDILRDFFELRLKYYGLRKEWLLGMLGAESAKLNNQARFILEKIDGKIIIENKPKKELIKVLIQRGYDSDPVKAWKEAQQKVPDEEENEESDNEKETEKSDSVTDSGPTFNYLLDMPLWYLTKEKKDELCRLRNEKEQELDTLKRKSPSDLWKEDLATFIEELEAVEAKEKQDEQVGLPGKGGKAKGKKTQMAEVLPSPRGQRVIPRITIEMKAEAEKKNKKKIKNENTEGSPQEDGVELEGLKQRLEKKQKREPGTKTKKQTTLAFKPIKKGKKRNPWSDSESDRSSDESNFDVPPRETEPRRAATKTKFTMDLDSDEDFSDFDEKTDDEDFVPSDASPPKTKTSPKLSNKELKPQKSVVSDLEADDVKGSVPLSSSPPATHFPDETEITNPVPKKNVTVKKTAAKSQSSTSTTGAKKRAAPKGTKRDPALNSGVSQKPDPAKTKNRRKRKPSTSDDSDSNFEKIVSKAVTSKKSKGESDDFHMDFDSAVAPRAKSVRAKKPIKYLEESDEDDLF

Assay [12] deals with T2, DNA topoisomerase 2-alpha. Nature of the assay: Inhibition of purified human topoisomerase 2-mediated relaxation of supercoiled pBR322 DNA at 50 uM incubated for 30 mins by agarose gel electrophoresis. Put shortly: as §2

The structures appear in SMILES notation. Active and inactive are the calls of the source. The calls are words filed in the database; no cut-off is given here.

The IC50 is the concentration at which inhibition is half-maximal.

Consider `CN1CCN(CCn2c(N)c(-c3nc4ccccc4[nH]3)c3nc(C#N)c(C#N)nc32)CC1`, for which, in [1], the inhibition result is “inactive”. Further, the IC50 in assay [2] is greater than 50 µM; in assay [3], 9.11 µM; in assay [4], 40.5 µM; in [5] it was 6.55 µM; in [6], greater than 50 µM; in [7], 4.3 µM. For the same compound, the values for the IC50 in [8] and in [10] were 6.49 µM and 10.9 µM, respectively. For the same compound, in assay [9], the “Ratio IC50” value came out at 1.5.

On to `CN(C)CCCCn1c(N)c(-c2nc3ccccc3n2C)c2nc(C#N)c(C#N)nc21`, for which the inhibition result in assay [11] is “Active”. Further, the IC50 in assay [2] stood at 0.46 µM; in [3], 1.79 µM; in assay [4], 6.15 µM; in [5], 1.45 µM; in [6], 0.32 µM; in [7], 0.74 µM. The results for the IC50 in [8] and in [10] were 2.58 µM and 3.87 µM, respectively. Also, the “Ratio IC50” value in assay [9] is recorded as 3.5.

Take `CN(C)CCCn1c(N)c(-c2nc3ccccc3s2)c2nc(C#N)c(C#N)nc21`: the inhibition entry in assay [11] is “Active”. The 50% inhibitory concentration (IC50) in [2] is 0.72 µM; in assay [3] it was 2.93 µM; in assay [4], 8.87 µM; in assay [5], 1.8 µM; in assay [6] it was 2.99 µM; in assay [7] it was 0.51 µM. Further, the half-inhibitory concentration (IC50) in assay [8] was found to be 1.31 µM; in [10], 4.29 µM. Besides, the “Ratio IC50” value in assay [9] is 2.5.

In the case of `CCN(CC)CCCCn1c(N)c(-c2nc3ccccc3n2C)c2nc(C#N)c(C#N)nc21`, the inhibition result in assay [11] was “Active”. Besides, the IC50 in assay [2] worked out at 1.61 µM; in [3], 2.89 µM; in assay [4], 1.72 µM; in [5], 1.01 µM; in assay [6], 0.92 µM; in assay [7], 0.7 µM. Besides, the IC50 in assay [8] turned out to be 1.73 µM; in [10], 3.16 µM. In addition, the “Ratio IC50” value in assay [9] came out at 2.5.

Regarding `CN1CCN(CCCn2c(N)c(-c3nc4ccccc4[nH]3)c3nc(C#N)c(C#N)nc32)CC1`, the inhibition entry in [12] and in assay [1] was “inactive” each time. Further, the IC50 in assay [2] was determined as 15.6 µM; in [3], 4.52 µM; in assay [4], 5.75 µM; in [5], 1.26 µM; in [6] it was 2.62 µM; in assay [7] it was 0.75 µM. Also, the 50% inhibitory concentration (IC50) was 3.32 µM in assay [8] and 6.26 µM in assay [10]. Moreover, the “Ratio IC50” value in [9] was 4.4.

`N#Cc1nc2c(-c3nc4ccccc4[nH]3)c(N)n(CCCN3CCCCC3)c2nc1C#N`: the inhibition entry in assay [12] and in assay [1] was “inactive” throughout. Also, the IC50 amounted to 6.68 µM in [2]; 6.23 µM in [3]; 6.11 µM in [4]; 3.46 µM in assay [5]; 3.38 µM in assay [6]; 1.68 µM in [7]. Besides, the figures for the IC50 in [8] and in [10] were 1.01 µM and 6.72 µM, respectively. The “Ratio IC50” value in assay [9] amounted to 0.6.

Regarding `CN(C)CCn1c(N)c(-c2nc3ccccc3s2)c2nc(C#N)c(C#N)nc21`, the inhibition result in [12] and in [1] was “inactive” in each case. Moreover, the IC50 in assay [2] was greater than 50 µM; in assay [3], greater than 50 µM; in [4], greater than 50 µM; in assay [5], 8 µM; in assay [6] it was 1.96 µM; in assay [7], 1.67 µM. Also, the values for the IC50 in assay [8] and in assay [10] were greater than 50 µM and 11.8 µM, respectively.

Turning to `CCCCn1c(N)c(-c2nc3ccccc3[nH]2)c2nc(C#N)c(C#N)nc21`, the inhibition entry in assay [12] and in [1] was “inactive” each time. Besides, the concentration for half-maximal inhibition (IC50) in assay [2], in assay [3], in assay [4], in assay [5], in assay [6] and in [7] was greater than 50 µM throughout. For the same compound, the IC50 in [8] and in assay [10] was greater than 50 µM throughout.

For `Cn1c(N)c(-c2nc3ccccc3[nH]2)c2nc(C#N)c(C#N)nc21`, the inhibition result in [12] and in assay [1] was “inactive” throughout. Besides, the IC50 in assay [2], in assay [3], in [4], in assay [5], in [6] and in assay [7] was greater than 50 µM in each case. Moreover, the IC50 in assay [8] and in assay [10] was greater than 50 µM each time.

For the compound `CN(C)CCn1c(N)c(-c2nc3ccccc3[nH]2)c2nc(C#N)c(C#N)nc21`, the inhibition result in [12] and in assay [1] was “inactive” in each case. Moreover, the IC50 in [2] was 8.88 µM; in [3] it was 43.5 µM; in assay [4], greater than 50 µM; in assay [5], 6.34 µM; in assay [6], 8.32 µM; in [7], 2.22 µM. Also, the IC50 in assay [8] was 3.78 µM; in assay [10], 9.73 µM. In [9], the “Ratio IC50” value was 1.7.

In the case of `N#Cc1nc2c(-c3nc4ccccc4[nH]3)c(N)n(CCc3cc4ccccc4[nH]3)c2nc1C#N`, the inhibition result in [12] and in assay [1] was “inactive” each time. Moreover, the IC50 in assay [2], in assay [3], in assay [4], in [5], in assay [6] and in [7] was greater than 50 µM throughout. Besides, the IC50 in assay [8] and in assay [10] was greater than 50 µM each time.

Consider `COc1ccc(CCn2c(N)c(-c3nc4ccccc4[nH]3)c3nc(C#N)c(C#N)nc32)cc1`, for which the inhibition entry in assay [12] and in assay [1] was “inactive” each time. The IC50 in [2] was greater than 50 µM; in assay [3] it was greater than 50 µM; in assay [4], greater than 50 µM; in assay [5] it was greater than 50 µM; in assay [6], 2.78 µM; in assay [7], greater than 50 µM. For the same compound, the IC50 in assay [8] and in assay [10] was greater than 50 µM each time.

Turning to `CCCn1c(N)c(-c2nc3ccccc3[nH]2)c2nc(C#N)c(C#N)nc21`, the inhibition entry in assay [12] and in assay [1] was “inactive” in each case. Also, the IC50 in assay [2] is greater than 50 µM; in [3], greater than 50 µM; in assay [4], 1.97 µM; in assay [5], greater than 50 µM; in [6] it was greater than 50 µM; in [7], 45.2 µM. Also, the IC50 in assay [8] and in assay [10] was greater than 50 µM throughout.

In the case of `N#Cc1nc2c(-c3nc4ccccc4[nH]3)c(N)n(CCCO)c2nc1C#N`, the inhibition entry in [12] and in assay [1] was “inactive” each time. The concentration for half-maximal inhibition (IC50) in assay [2], in assay [3], in assay [4], in assay [5], in assay [6] and in assay [7] was greater than 50 µM in each case. The IC50 in [8] and in [10] was greater than 50 µM throughout.

Consider `CCN(CC)CCn1c(N)c(-c2nc3ccccc3[nH]2)c2nc(C#N)c(C#N)nc21`, for which the inhibition result in [12] and in assay [1] was “inactive” throughout. Moreover, the IC50 is 11.6 µM in [2]; 25.4 µM in assay [3]; greater than 50 µM in assay [4]; 2.49 µM in assay [5]; 8.95 µM in assay [6]; 1.88 µM in assay [7]. Moreover, the concentration for half-maximal inhibition (IC50) was 7.15 µM in assay [8] and 12.2 µM in assay [10]. The “Ratio IC50” value in assay [9] is 3.8.
